An excerpt weighted towards active compounds, which were near 1.6% of everything screened.
NR1D1 modulator = modulates human Rev-erb alpha binding to DNA. activity, % at 10 µM. AID 1259318. P20393. 0.79% of 370,000 active. Rev-erbα–FITC-DNA binding, fluorescence polarization, 90 min;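 active = activity above about 14%, limit read from the data; passing the limit was not always enough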;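 note: 0% = DMSO wells with 35 nM protein and 100% = DMSO wells with 750 nM protein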
NR2E3 ag-1 = NR2E3 (human) agonism. Q9Y5X4. 0.12% of 320,000 active. GST-NR2E3/biotin-RetCOR TR-FRET, 1536-well. inhibition of corepressor binding, % at 4.78 µM;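 active = percent inhibition above the cutoff of mean plus 3 SD of all tested compounds, set per screening campaign, cut at about 20% in these data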;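 note: 0% = DMSO wells and 100% = biotin wells as full block of FRET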
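Assay system: NR2E3–RetCOR corepressor complex. Quantity: 1.35 nM GST-NR2E3. Buffer or medium: pH 7.5 Tris-based buffer. Reagent: biotinylated RetCOR corepressor at 7 nM final. Schedule: 5 h at 4 °C. Detection: TR-FRET, emission read at 617 and 671 nm. Replicates: one well per compound, singlicate testing.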
PG9 binder = PG9 antibody binding by small molecule; TR-FRET gp120-PG9 antibody binding; inhibition, % at 6.7 µM; 0.43% of 360,000 active; AID 624416; in the data active = inhibition above about 8.5%
VLA-4 inh = inhibition in a human VLA-4 binding assay; P13612; 0.2% of 330,000 active; inhibition, % (about 7 µM as worked out from the volumes in the protocol); VLA-4 expressing cells, ligand binding flow cytometry; in the data active = inhibition above about 50%
NR2E3 ag-2 = human photoreceptor-specific nuclear receptor agonism; inhibition of corepressor binding, % at 3.98 µM; CHO-S Gal4-NCOR/VP16-NR2E3 two-hybrid, luciferase; Q9Y5X4; 0.35% of 360,000 active; AID 602229;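 active = inhibition above the mean of all tested compounds plus 3 SD, cut at about 70% in these data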;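 note: 0% = DMSO with NR2E3 transfected cells and 100% = cells lacking NR2E3 construct; higher means lower luciferase signal from less NR2E3 corepressor binding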
NR2E3 agonist cf = confirmation of human NR2E3 nuclear receptor agonists; shares compounds with NR2E3 ag-1; cell-free NR2E3 corepressor release, TR-FRET, 5 h; activation (reported as inhibition), % at 3.98 µM; 39% of 360 active; AID 2379; in the data active = activation above about 20%
PPARg-NCOR2 ctr = counter-screen for NR2E3 agonists: human PPARgamma-NCOR2 interaction agonists; shares compounds with NR2E3 ag-1; TR-FRET PPARg-NCOR2 coregulator interaction, biochemical; inhibition, % at 3.98 µM; 45% of 360 active; in the data active = inhibition above about 20%;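 note: 0% = DMSO vehicle and 100% = wells without protein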
Target sequence (P37231 whole entry, looked up): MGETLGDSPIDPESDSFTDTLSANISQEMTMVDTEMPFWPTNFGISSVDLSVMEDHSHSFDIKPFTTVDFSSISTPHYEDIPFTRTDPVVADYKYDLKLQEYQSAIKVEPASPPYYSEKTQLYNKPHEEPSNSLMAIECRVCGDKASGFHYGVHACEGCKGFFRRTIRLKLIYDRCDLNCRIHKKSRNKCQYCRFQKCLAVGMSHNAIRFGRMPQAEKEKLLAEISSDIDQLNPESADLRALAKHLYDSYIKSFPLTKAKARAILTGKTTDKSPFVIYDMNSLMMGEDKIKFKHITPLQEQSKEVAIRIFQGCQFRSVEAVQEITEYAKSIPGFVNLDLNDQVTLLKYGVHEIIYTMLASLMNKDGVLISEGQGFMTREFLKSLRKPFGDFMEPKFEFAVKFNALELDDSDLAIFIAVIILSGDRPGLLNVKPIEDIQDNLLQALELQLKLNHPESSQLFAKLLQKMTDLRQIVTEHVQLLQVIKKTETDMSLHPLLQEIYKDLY
Target sequence (Q9Y618 whole entry, looked up): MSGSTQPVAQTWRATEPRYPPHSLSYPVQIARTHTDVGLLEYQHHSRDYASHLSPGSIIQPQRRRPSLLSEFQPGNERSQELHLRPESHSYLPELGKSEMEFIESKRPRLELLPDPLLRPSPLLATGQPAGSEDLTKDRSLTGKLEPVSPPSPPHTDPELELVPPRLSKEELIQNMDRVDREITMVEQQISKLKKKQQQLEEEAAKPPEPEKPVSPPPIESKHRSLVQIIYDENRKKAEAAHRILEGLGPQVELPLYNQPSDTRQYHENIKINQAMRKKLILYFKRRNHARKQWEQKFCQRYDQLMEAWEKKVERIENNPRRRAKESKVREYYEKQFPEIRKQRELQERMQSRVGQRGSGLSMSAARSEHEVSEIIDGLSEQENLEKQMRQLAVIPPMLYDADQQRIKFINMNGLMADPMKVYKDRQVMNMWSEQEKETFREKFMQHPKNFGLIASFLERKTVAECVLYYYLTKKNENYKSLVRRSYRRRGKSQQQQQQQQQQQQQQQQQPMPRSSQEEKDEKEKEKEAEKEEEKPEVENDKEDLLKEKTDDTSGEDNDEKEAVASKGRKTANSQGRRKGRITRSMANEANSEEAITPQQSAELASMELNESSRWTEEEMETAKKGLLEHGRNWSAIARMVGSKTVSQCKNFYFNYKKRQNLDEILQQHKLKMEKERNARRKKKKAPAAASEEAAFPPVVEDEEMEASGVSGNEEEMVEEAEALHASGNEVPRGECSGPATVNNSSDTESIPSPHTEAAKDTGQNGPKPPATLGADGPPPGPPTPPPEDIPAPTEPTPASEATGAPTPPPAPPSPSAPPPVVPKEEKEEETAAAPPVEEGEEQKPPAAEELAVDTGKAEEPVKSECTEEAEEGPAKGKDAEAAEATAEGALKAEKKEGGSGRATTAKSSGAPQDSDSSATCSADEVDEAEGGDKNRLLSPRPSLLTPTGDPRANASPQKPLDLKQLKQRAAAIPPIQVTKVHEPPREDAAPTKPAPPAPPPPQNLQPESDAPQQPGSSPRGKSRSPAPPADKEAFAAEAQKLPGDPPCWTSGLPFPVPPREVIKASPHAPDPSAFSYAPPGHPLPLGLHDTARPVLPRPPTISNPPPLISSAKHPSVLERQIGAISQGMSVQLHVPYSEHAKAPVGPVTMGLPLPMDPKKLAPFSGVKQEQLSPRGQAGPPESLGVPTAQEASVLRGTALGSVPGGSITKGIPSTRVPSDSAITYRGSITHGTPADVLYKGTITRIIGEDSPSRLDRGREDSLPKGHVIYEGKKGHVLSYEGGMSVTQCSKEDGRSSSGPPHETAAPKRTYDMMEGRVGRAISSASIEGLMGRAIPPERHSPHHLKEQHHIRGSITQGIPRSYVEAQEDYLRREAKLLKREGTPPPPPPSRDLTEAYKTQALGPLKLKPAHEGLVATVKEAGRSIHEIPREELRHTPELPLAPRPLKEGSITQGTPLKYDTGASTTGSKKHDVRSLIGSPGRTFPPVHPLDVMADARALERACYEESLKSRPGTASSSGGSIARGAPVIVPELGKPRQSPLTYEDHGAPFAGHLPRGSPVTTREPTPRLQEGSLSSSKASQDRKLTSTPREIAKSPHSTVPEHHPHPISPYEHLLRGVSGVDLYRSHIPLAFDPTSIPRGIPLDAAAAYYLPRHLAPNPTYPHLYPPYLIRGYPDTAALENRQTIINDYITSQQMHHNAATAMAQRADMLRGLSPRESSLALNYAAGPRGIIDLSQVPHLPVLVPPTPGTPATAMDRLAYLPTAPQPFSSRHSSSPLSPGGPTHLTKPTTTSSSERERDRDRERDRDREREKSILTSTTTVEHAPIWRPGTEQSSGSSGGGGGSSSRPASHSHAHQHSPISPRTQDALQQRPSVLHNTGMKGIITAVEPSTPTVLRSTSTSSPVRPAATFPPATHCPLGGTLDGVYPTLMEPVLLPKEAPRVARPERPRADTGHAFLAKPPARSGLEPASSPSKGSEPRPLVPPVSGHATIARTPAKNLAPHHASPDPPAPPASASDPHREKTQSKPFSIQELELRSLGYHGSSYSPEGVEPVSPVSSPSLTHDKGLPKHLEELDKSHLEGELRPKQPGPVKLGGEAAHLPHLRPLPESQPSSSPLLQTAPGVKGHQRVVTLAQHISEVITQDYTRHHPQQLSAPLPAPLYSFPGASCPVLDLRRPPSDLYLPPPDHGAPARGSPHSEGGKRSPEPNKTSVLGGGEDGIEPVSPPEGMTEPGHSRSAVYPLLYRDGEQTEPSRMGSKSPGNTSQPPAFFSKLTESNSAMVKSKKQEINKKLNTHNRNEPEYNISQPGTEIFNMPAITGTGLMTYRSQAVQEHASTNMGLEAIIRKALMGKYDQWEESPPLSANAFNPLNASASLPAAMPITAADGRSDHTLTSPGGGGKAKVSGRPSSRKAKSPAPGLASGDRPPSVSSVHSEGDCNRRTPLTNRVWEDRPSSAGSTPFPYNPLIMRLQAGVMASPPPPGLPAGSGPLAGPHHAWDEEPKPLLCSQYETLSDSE
PG9 bind confirm = PG9 antibody binding, confirmed | shares compounds with PG9 binder | TR-FRET PG9 antibody binding, biochemical | inhibition, % at 6.7 µM | 90% of 1,500 active | AID 651571; in the data active = inhibition above about 9%
PGV04 Ab binding = counter-screen for PG9 binders: binding control antibody PGV04. 95% of 1,500 active. TR-FRET PGV04 antibody-gp120 binding, biochemical. shares compounds with PG9 binder. inhibition, % at 6.7 µM; in the data active = inhibition above about 9.5%
Rev-erbA confirm = confirmation of modulators of human Rev-erb alpha DNA binding | shares compounds with NR1D1 modulator | Rev-erb alpha FITC-DNA binding, fluorescence polarization, 90 min | activation, % at 25 µM | 61% of 3,000 active;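 active = activation at or above a set limit, or at least 3 SD above the negative control mean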;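 note: 0% = 35 nM protein with DMSO and 100% = 750 nM protein high control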
RORg counter = counter-screen for Rev-erb alpha modulators: RORgamma DNA binding; purified RORgamma protein-FITC-DNA binding, fluorescence polarization; shares compounds with NR1D1 modulator; 8% of 910 active; IC50, µM;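 active = Compounds whose fitted half-maximal concentration for disrupting protein-DNA binding is below 10 micromolar; the record names Rev-erb in its text, so the target is in doubt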
Starred values were filed as active, the others as inactive.

`COC(=O)c1cc(Br)c(=O)n(-c2nccs2)c1` gave NR1D1 modulator 6.3, NR2E3 ag-1 24.7*, PG9 binder 28.0*, VLA-4 inh 12.1, NR2E3 ag-2 4.1, NR2E3 agonist cf 22.5*, PPARg-NCOR2 ctr 24.3*, PG9 bind confirm 36.7* and PGV04 Ab binding 50.0*.
CC(=O)N[C@@H](C=O)[C@@H](O)[C@@H](O)[C@H](O)CO was read as NR1D1 modulator -1.6.
`CCC(Sc1nc(-c2ccccc2)c(C#N)c(=O)[nH]1)C(=O)Nc1cc(C)on1` (centres undefined) gave NR1D1 modulator -1.0, NR2E3 ag-1 26.9*, PG9 binder 28.2*, VLA-4 inh 14.8, NR2E3 ag-2 -11.7, NR2E3 agonist cf 20.4*, PPARg-NCOR2 ctr 41.5*, PG9 bind confirm 35.5* and PGV04 Ab binding 44.9*.
O=C(C1=C(O)C(=O)N(CC2CCCO2)C1c1ccccc1F)c1ccco1 (centres undefined) was read as NR1D1 modulator -1.6, NR2E3 ag-1 35.9*, PG9 binder 9.8*, VLA-4 inh 0.7, NR2E3 ag-2 -15.5, NR2E3 agonist cf 13.1, PPARg-NCOR2 ctr 12.2, PG9 bind confirm 16.2* and PGV04 Ab binding 20.2*.
For CCC1(C)Cc2ccccc2-c2nc(SCC(N)=O)[nH]c(=O)c21 (centres undefined) the results were NR1D1 modulator -0.2, NR2E3 ag-1 -1.6, PG9 binder -1.1, VLA-4 inh 9.4 and NR2E3 ag-2 0.3.
Cc1ccccc1-c1cccc2c3c([nH]c12)[C@@H]1C[C@H]2[C@@H](CN1CC3)[C@H](C)ON2C was read as NR1D1 modulator 9.1.
`O=C(CCCN1C(=O)/C(=C/c2ccccc2Cl)SC1=S)NNC(=O)c1ccccc1` gave NR1D1 modulator -1.4, NR2E3 ag-1 -0.3, PG9 binder -0.5, VLA-4 inh 19.0 and NR2E3 ag-2 23.5.
`CCOC(=O)Cn1c(=S)[nH]c2c(oc3ccc(Cl)cc32)c1=O` gave NR1D1 modulator 7.6, NR2E3 ag-1 24.8*, PG9 binder 16.1*, VLA-4 inh 1.1, NR2E3 ag-2 -17.1, NR2E3 agonist cf 45.5*, PPARg-NCOR2 ctr 41.4*, PG9 bind confirm 7.4 and PGV04 Ab binding 9.4*.
For O=C(COc1ccccc1/C=C1\SC(=O)NC1=O)Nc1ccccc1 the results were NR1D1 modulator -4.4, NR2E3 ag-1 1.8, PG9 binder -2.0, VLA-4 inh -3.1 and NR2E3 ag-2 11.9.
Screening Cc1cc(C)c2nc(NC(=O)c3ccco3)sc2c1 returned NR1D1 modulator 2.3, NR2E3 ag-1 0.9, PG9 binder -0.6, VLA-4 inh 7.0 and NR2E3 ag-2 -137.7.
`NC(=O)C(c1ccccc1)(c1ccccc1)[C@H]1CCN(CCc2ccc3c(c2)CCO3)C1` gave NR1D1 modulator 8.1.
Screening CC(=O)Nc1ccc(NC(=O)C(C)OC(=O)/C(C#N)=C/c2ccc(N(C)C)cc2)cc1 (centres undefined) returned NR1D1 modulator 18.1*, NR2E3 ag-1 34.0*, PG9 binder 17.2*, VLA-4 inh 23.0, NR2E3 ag-2 -46.4, NR2E3 agonist cf 29.8*, PPARg-NCOR2 ctr 30.3*, PG9 bind confirm 19.7*, PGV04 Ab binding 36.5* and Rev-erbA confirm 14.5*.
For CCOc1ncccc1C(=O)Nc1ccc(C(=O)Nc2ccc(OC)cc2)cc1 the results were NR1D1 modulator 21.5*, NR2E3 ag-1 44.0*, PG9 binder 4.1, VLA-4 inh 10.0, NR2E3 ag-2 -21.1, NR2E3 agonist cf 34.2*, PPARg-NCOR2 ctr 32.5* and Rev-erbA confirm 13.6.
Screening O=C(CSc1ncnc2c1oc1ccccc12)c1cccs1 returned NR1D1 modulator 73.3*, NR2E3 ag-1 30.7*, PG9 binder 29.2*, VLA-4 inh 3.8, NR2E3 ag-2 -63.6, NR2E3 agonist cf 24.6*, PPARg-NCOR2 ctr 25.0*, PG9 bind confirm 29.5*, PGV04 Ab binding 52.2*, Rev-erbA confirm 66.5* and RORg counter >40.
`Cc1cccc(NC(=O)CSc2ncnc3c2oc2ccccc23)c1` gave NR1D1 modulator 601.1*, NR2E3 ag-1 60.3*, PG9 binder 66.4*, VLA-4 inh -2.3, NR2E3 ag-2 5.1, NR2E3 agonist cf 66.2*, PPARg-NCOR2 ctr 71.8*, PG9 bind confirm -38.9, PGV04 Ab binding 47.1*, Rev-erbA confirm 630.8* and RORg counter 1.04*.
For COC(=O)[C@]12CCCCC=C1N(Cc1cccc3ccccc13)C(=O)[C@H](CC(=O)NCCCCc1ccccc1)C2 the results were NR1D1 modulator -2.7, PG9 binder 0.6 and NR2E3 ag-2 -3.0.
Screening CSc1nc(-c2ccccc2)c(C#N)c(=O)[nH]1 returned NR1D1 modulator 1.5, NR2E3 ag-1 22.0*, PG9 binder 14.8*, VLA-4 inh -3.0, NR2E3 ag-2 -29.1, NR2E3 agonist cf 21.5*, PPARg-NCOR2 ctr 24.7*, PG9 bind confirm 22.5* and PGV04 Ab binding 34.7*.
Screening CN(C(=O)COC(=O)c1ccc2c(c1)OCO2)C1CCCCC1 returned NR1D1 modulator 5.8, PG9 binder 0.6, VLA-4 inh 14.4 and NR2E3 ag-2 2.9.
CC(C)c1ccc(S(=O)(=O)c2nnn3c2nc(NCC2CCCO2)c2ccccc23)cc1 (centres undefined) was read as NR2E3 ag-1 -2.6, VLA-4 inh 1.1 and NR2E3 ag-2 10.5.
For COc1cccc(OCc2nc3ncc(Br)cc3[nH]2)c1 the results were NR1D1 modulator 25.9*, NR2E3 ag-1 20.1*, PG9 binder 51.0*, VLA-4 inh 1.5, NR2E3 ag-2 -108.4, NR2E3 agonist cf 11.2, PPARg-NCOR2 ctr 25.9*, PG9 bind confirm 51.9*, PGV04 Ab binding 64.2* and Rev-erbA confirm 17.0*.
Screening COc1ccc(OC)c(S(=O)(=O)N2CCC(C(=O)NCc3cccs3)CC2)c1 returned NR1D1 modulator -10.6.
Screening Cc1cc(-n2c(SCC(=O)NCCC3=CCCCC3)nc3n[nH]c(C)c3c2=N)ccc1Cl returned NR1D1 modulator 45.2*, NR2E3 ag-1 59.4*, PG9 binder 41.3*, VLA-4 inh -5.1, NR2E3 ag-2 19.2, NR2E3 agonist cf 10.2, PPARg-NCOR2 ctr 2.9, PG9 bind confirm 46.1*, PGV04 Ab binding 57.9* and Rev-erbA confirm 21.0*.

Source: PubChem
